Laboratory results as given in PMC6675461 (Bioorganic & medicinal chemistry, 2009).
Where two headings read alike, the source gives them in different places.

Assays:
B16-F1 cells = experiment: SRB antiproliferative assay, B16-F1 melanoma cells; type: cell-based, mouse; conditions: read-out: IC50 ± SEM B16-F1, 48 h, diastereomeric mixtures
How it was run: (§1)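 Melanoma lines (human A375, WM-164; mouse B16-F1) and human dermal fibroblasts were grown in DMEM with 5% FBS, 1% antibiotic/antimycotic and bovine insulin (5 μg/mL) at 37 °C, 5% CO2. Diastereomeric mixtures were applied over a wide concentration range for 48 h. Cells were then TCA-fixed (10%), washed, air-dried overnight and SRB-stained, with absorbance read at 560 nm. IC50 (50% growth inhibition versus untreated) was obtained by nonlinear regression.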

A375 cells [1] = experiment: SRB antiproliferative assay, A375 melanoma cells; type: cell-based, human; conditions: read-out: IC50 ± SEM A375; SRB, 48 h, diastereomeric mixtures
How it was run: as §1

WM-164 cells = experiment: SRB antiproliferative assay, WM-164 melanoma cells; type: cell-based, human; conditions: read-out: IC50 ± SEM WM-164; SRB, 48 h, diastereomeric mixtures
How it was run: as §1

[2] = tested on: Human dermal fibroblast cells; experiment: SRB assay, fibroblast control cells; type: cell-based; conditions: read-out: IC50 ± SEM Fibroblast, 48 h, control cell line for melanoma
How it was run: as §1

[3] = tested on: three melanoma cell lines (B16-F1, A375, WM-164); experiment: SRB assay, average over melanoma cell lines and selectivity vs fibroblast; type: cell-based, human, mouse; conditions: for Ratio = (IC50 of fibroblast cell)/(the average IC50 of melanoma cell lines): selectivity, fold
DU 145 cells = experiment: SRB antiproliferative assay, DU 145 prostate cancer cells; type: cell-based, human; conditions: read-out: IC50 ± SEM DU 145
How it was run: (§2)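 Prostate cancer cells were grown in RPMI1640 with 10% FBS at 37 °C, 5% CO2. Cells were fixed with 10% TCA and stained with 0.4% SRB, and absorbance was read at 540 nm. IC50 came from nonlinear regression of % survival versus concentration.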

PC-3 cells = experiment: SRB antiproliferative assay, PC-3 prostate cancer cells; type: cell-based, human; conditions: read-out: IC50 ± SEM PC-3; SRB, 96 h, Table 2
LNCaP cells [4] = experiment: SRB antiproliferative assay, LNCaP prostate cancer cells; type: cell-based, human; conditions: read-out: IC50 ± SEM LNCaP, 96 h
How it was run: as §2

PPC-1 cells = experiment: SRB antiproliferative assay, PPC-1 prostate cancer cells; type: cell-based, human; conditions: read-out: IC50 ± SEM PPC-1
How it was run: as §2

[5] = tested on: four prostate cancer cell lines (DU 145, PC-3, LNCaP, PPC-1); experiment: SRB assay, average over prostate cancer cell lines and selectivity vs RH7777; type: cell-based, human; conditions: for IC50: read-out: Aver. (average IC50 of four prostate cells IC50s), DU 145, PC-3, LNCaP, PPC-1; for Ratio = (IC50 of RH7777 cell)/(average IC50 of prostate cell lines): selectivity, fold
How it was run: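 The control line was LPL receptor-negative RH7777 in DMEM/10% FBS. The prostate IC50s were averaged. Selectivity = IC50 in RH7777 divided by the average tumor-cell IC50.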

A375 melanoma tumors = experiment: A375 melanoma xenograft in athymic nude mice; type: in vivo
[6] = tested on: NCI-60 human tumor cell lines; experiment: NCI-60 human tumor cell line anticancer drug screen; type: cell-based
A375 cells [7] = experiment: Flow cytometric cell cycle analysis, A375; type: cell-based, human; conditions: A375, tested 1, 5, 10, 20 μM, 48 h
LNCaP cells [8] = experiment: Flow cytometric cell cycle analysis, LNCaP; type: cell-based, human; conditions: tested 1, 5, 10, 20 μM, 48 h
A375 cells [9] = experiment: Melanoma colony-formation assay; type: cell-based, human; conditions: 14 days
How it was run: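 A375 cells were plated at colony-forming density (2000 per well) in DMEM with FBS and antibiotic-antimycotic at 37 °C, 5% CO2. Test compound was added at 2, […], with matching DMSO dilution as vehicle control. After 14 days' growth, colonies were stained with 0.1% […] for 30 min, rinsed and counted with an automated colony counter.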

LPA1 = LPA1 (Homo sapiens, UniProt Q92633); experiment: FLIPR intracellular calcium mobilization assay, LPA1-transfected Chem-1 cells; type: cell-based; conditions: top concentration 10 μM; 15% activation of oleoyl-LPA Emax = agonist
LPA3 = target: T1, LPA3 (Homo sapiens, UniProt Q9UBY5); experiment: FLIPR intracellular calcium mobilization assay, LPA3-transfected Chem-1 cells; type: cell-based; conditions: top concentration 10 μM; 15% activation of oleoyl-LPA Emax = agonist
T1 sequence (Q9UBY5 1-353): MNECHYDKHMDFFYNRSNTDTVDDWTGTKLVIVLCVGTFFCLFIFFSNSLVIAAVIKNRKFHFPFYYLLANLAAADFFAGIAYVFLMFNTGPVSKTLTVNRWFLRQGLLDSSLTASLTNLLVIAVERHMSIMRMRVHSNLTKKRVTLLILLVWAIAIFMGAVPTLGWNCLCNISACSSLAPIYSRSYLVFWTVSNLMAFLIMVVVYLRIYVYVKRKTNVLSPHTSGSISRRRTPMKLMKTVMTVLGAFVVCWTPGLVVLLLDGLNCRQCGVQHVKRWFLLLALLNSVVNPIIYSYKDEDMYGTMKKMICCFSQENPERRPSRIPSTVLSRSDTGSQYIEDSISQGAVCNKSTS

LPA5 = LPA5 (Homo sapiens, UniProt Q9H1C0); experiment: FLIPR intracellular calcium mobilization assay, LPA5-transfected Chem-1 cells; type: cell-based; conditions: top concentration 10 μM; 15% activation of oleoyl-LPA Emax = agonist
[10] = read-out: Aver. (average IC50 of three melanoma cells IC50s), B16-F1, A375, WM-164

Chain of LPA5 (Q9H1C0 whole entry, species assumed): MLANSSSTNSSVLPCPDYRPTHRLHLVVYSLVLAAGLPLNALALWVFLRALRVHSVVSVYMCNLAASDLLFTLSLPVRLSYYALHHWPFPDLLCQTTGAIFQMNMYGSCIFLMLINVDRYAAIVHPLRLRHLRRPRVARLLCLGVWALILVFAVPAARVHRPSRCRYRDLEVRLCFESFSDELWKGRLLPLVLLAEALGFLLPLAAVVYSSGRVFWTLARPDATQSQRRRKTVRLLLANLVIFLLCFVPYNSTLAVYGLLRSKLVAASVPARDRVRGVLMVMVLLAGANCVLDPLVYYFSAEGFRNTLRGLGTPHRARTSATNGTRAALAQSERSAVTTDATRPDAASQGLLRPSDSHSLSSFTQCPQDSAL
Chain of LPA1 (Q92633 whole entry, species assumed): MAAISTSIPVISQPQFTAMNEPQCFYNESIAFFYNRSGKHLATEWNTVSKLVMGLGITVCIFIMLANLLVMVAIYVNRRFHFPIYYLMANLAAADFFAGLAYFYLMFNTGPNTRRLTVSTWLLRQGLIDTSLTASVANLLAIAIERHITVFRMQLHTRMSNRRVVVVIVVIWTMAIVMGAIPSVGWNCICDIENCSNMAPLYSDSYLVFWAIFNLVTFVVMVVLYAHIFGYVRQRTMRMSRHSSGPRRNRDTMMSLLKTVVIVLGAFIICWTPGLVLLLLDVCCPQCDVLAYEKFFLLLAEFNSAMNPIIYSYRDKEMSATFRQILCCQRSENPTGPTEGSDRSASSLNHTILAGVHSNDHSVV

Compound	IC50 (B16-F1 cells) [µM]	IC50 (A375 cells [1]) [µM]	IC50 (WM-164 cells) [µM]	IC50 (DU 145 cells; SRB, 96 h, Table 2) [µM]	IC50 (PC-3 cells) [µM]	IC50 (LNCaP cells [4]; SRB, Table 2) [µM]	IC50 (PPC-1 cells; SRB, 96 h, Table 2) [µM]	IC50 [5] [µM]	Ratio = (IC50 of RH7777 cell)/(average IC50 of prostate cell lines) [5]	IC50 [2] [µM]	IC50 [3, 10] [µM]	Ratio = (IC50 of fibroblast cell)/(the average IC50 of melanoma cell lines) [3]	other results
(2RS,4R)-3-Acetyl-2-(4-acetylamino-phenyl)-thiazolidine-4-carboxylic acid hexadecylamide [Compound 4]	15 ± 0.8	12.6 ± 0.5	20.4 ± 0.8	14.9 ± 2.2	9 ± 1.3	10.6 ± 0.6	6.8 ± 0.8	10.3	1.3	57.7 ± 1.3	16	3.6	–
CN(C)/N=N/c1[nH]cnc1C(N)=O [DTIC, dacarbazine]	–	–	–	–	–	–	–	–	–	–	–	–	Antiproliferative activity on melanoma cell lines, in words ([3]; reference compounds, in vitro): inactive; tumor growth inhibition (A375 melanoma tumors; 60 mg/kg i.p. once daily, end of treatment, nude mice): 42%; body weight change during the experiment (A375 melanoma tumors; mouse, in vivo): no significant body weight loss
CCCCCCCCCCCCCCCCNC(=O)[C@@H]1CSC(c2ccc(NC(C)=O)cc2)N1 (mixture of isomers) [Compound 1b, (2RS,4R)-2-(4-Acetylamino-phenyl)-thiazolidine-4-carboxylic acid hexadecylamide]	–	–	–	–	–	–	–	–	–	–	–	–	IC50 ([3]; Fibroblast, read-out: Aver. (average IC50 of three melanoma cells IC50s)): 1.8 µM; IC50 ([3]; Fibroblast, read-out: IC50 range over melanoma cell lines): 0.7 to 2.1 µM; IC50 (DU 145 cells; Homo sapiens, DU-145, 96 h): 1.7 ± 0.1 µM; IC50 (LNCaP cells [4]; Homo sapiens, LNCaP): 1 ± 0.1 µM; IC50 (PPC-1 cells; Homo sapiens, PPC-1, 96 h): 0.4 ± 0.1 µM; GI50 ([6]; read-out: GI50 melanoma): 0.13 to 1.48 µM; GI50 ([6]; read-out: GI50 prostate cancer): 0.17 to 0.27 µM; GI50 ([6]; read-out: GI50 range, all nine types of cancer cells): 0.12 to 10.9 µM; concentration at which accumulation of cells in sub-G1 phase became apparent (A375 cells [7]): 5 µM; concentration at which accumulation of cells in sub-G1 phase became apparent (LNCaP cells [8]): 5 µM; inhibition of A375 colony formation (A375 cells [9]; 2 μM): effectively inhibit; inhibition of A375 colony formation (A375 cells [9]; 100 μM): completely inhibited; body weight change during the experiment (A375 melanoma tumors; nude mice, treatment groups): no significant body weight loss
Cc1noc(-c2ccc(CSCCC(=O)O)cc2)c1NC(=O)OC(C)c1ccccc1Cl (centres unmarked) [Ki16425, reference compound]	–	–	–	–	–	–	–	–	–	–	–	–	agonist activity on LPA1, in words (LPA1): did not show agonist effect; agonist activity on LPA3, in words (LPA3): did not show agonist effect; agonist activity on LPA5, in words (LPA5): did not show agonist effect

Further lines, with some results ahead:

IC50 (B16-F1 cells) [µM]	IC50 (A375 cells [1]) [µM]	IC50 (WM-164 cells) [µM]	IC50 (DU 145 cells; SRB, 96 h, Table 2) [µM]	IC50 (PC-3 cells) [µM]	IC50 (LNCaP cells [4]; SRB, Table 2) [µM]	IC50 (PPC-1 cells; SRB, 96 h, Table 2) [µM]	IC50 [5] [µM]	Ratio = (IC50 of RH7777 cell)/(average IC50 of prostate cell lines) [5]	Compound	IC50 [2] [µM]	IC50 [3, 10] [µM]	Ratio = (IC50 of fibroblast cell)/(the average IC50 of melanoma cell lines) [3]	other results
18.9 ± 1.3	20.6 ± 2.1	10.7 ± 0.9	3.9 ± 0.4	3.7 ± 0.2	1.8 ± 0.1	0.8 ± 0.1	2.6	3.6	(2RS,4R)-2-(4-Acetylamino-phenyl)-thiazolidine-4-carboxylic acid (1-methyl-octadecyl)-amide [Compound 3ia]	> 100	16.7	–	fold decrease in potency compared with 1b, melanoma cells ([3]; from average IC50): 9.3 fold; fold decrease in potency compared with 1b, prostate cancer cells ([5]; from average IC50): 2.4 fold
3.9 ± 0.3	2.1 ± 0.1	1.7 ± 0.1	1.9 ± 0.3	2.1 ± 0.1	3.5 ± 0.7	1.6 ± 0.1	2.3	2.4	(2RS,4R)-2-(4-Acetylamino-phenyl)-thiazolidine-4-carboxylic acid-(9H-fluoren-2-yl)-amide [Compound 3id]	28.9 ± 1	2.6	11.3	–
